Inconclusive results are not listed.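 Rule for the calls, unless noted: active = inhibition over a set limit, the all-compound mean plus 3 SD, in both replicate runs; inconclusive = over that limit in just one replicate run; inactive = at or under that limit in both runs.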
Legend:
[1] = OD615 S. cerevisiae growth inhibition, permissive medium, pilot counter-assay, permissive growth control for S. cerevisiae lifespan shortening project (AID 705;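 active = growth inhibition above 25% in both replicates, a cutoff set 3 SD above the mean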); conditions: OD615, 24 h, at 10 µM, hits give high values
In short: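 System: Engineered DeaD yeast | Buffer or medium: SC raffinose/galactose permissive medium | Doses: 10 µM single dose, 0.25% DMSO | Times: 24 h exposure, 30 °C | Measured by: OD615 turbidity read | Read-out: Yeast growth inhibition indicated by reduced 24 h OD615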

[2] = Restrictive medium S. cerevisiae growth inhibition, OD615, pilot screen of yeast lifespan reduction project, restrictive growth control (AID 706;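 active = growth inhibition above a set limit, 3 SD over mean compound inhibition, in both replicates, cut at about 43% in these data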;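 note: modified DeaD lifespan yeast strain shifted to restrictive glucose medium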); conditions: OD615, 48 h, at 10 µM, hits give high values
In short: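 Assay system: engineered S. cerevisiae DeaD strain; Buffer or medium: CSMM-D glucose medium; Dosing: 10 µM compound, 0.25% DMSO; Times: cell pre-growth 4 h, compound exposure 48 h, 30 °C; Detection: absorbance (optical density) measured at 615 nm.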

[3] = viability gain of MRP-1-high H69AR cells under doxorubicin, pilot screen, MRP-1 activator project, CellTiter-Glo, duplicate (AID 807;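 active = viability increase at or above a cutoff of the median across tested compounds plus 3 SD, cut at about 8.5% in these data, passing the limit was not always enough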;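 note: compound pretreatment 18-22 h then 72 h combined with doxorubicin; 0% = doxorubicin alone and 100% = vehicle without doxorubicin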); conditions: H69AR viability with doxorubicin, CellTiter-Glo luminescence; at 10 µM; hits give high values
[4] = growth suppression of beta-catenin knockout HCT116, pilot screen, human colon tumor cells (AID 823;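 active = cell viability at or below a set limit in both duplicate runs, the limit being the all-compound median minus 4 SD, cut at about 23% in these data, passing the limit was not always enough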;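 note: 0% = wells killed by 20 µM Hyamine and 100% = untreated DMSO cell wells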); conditions: CellTiter-Glo, 60 h, at 10 µM, hits give low values
[5] = growth suppression of PTEN-deleted HCT116, pilot screen, cell-based, HCT116 clonal line, CellTiter-Glo (AID 824;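 active = viability at or below 27.92% in each of two runs, the all-compound median minus 4 SD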;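 note: 0% = 20 µM Hyamine control and 100% = vehicle cell control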); conditions: 60 h, at 10 µM, hits give low values
[6] = inhibitors of the yeast RAM network, pilot screen, dse1pr::URA3 reporter, 5-FOA selection (AID 869);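 note: 0% = DMSO wells with no growth and 100% = 10 µM 1-NA-PP1 with full growth; RAM network block rescues cells from 5-FOA so hits raise OD615 growth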; conditions: S. cerevisiae dse1pr::URA3 5-FOA growth, OD615, 2 d; at 10 µM; hits give high values; strain carries analog-sensitive mutant Cbk1 kinase
[7] = RAM signaling pathway blockade in yeast – S. cerevisiae, Pdr1DBD-CYC8 efflux-inhibited sensitized strain, primary screen (AID 1298;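 active = RAM network inhibition above 8.4% in each of two replicates, 3 SD over the compound average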;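 note: 0% = DMSO untreated cells without growth and 100% = 10 µM 1-NA-PP1 full growth; higher means more yeast growth rescued from 5-FOA killing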); conditions: S. cerevisiae cbk1-as DSE1-URA3 strain, 5-FOA growth OD615, 2 d; at 50 µM; hits give high values

CC1CCN(c2c(NCc3ccc(C(=O)NCC4COc5ccccc5O4)cc3)c(=O)c2=O)CC1 (stereo unspecified)
inactive: growth inhibition [1] 2.94% | growth inhibition [2] 14.3% | viability increase [3] -2.96% | viability [4] 86.2% | viability [5] 96.2% | inhibition [6] 0.785% | RAM network inhibition [7] 4.87%

CCc1ccc(NC(=O)CSc2nnc(Cn3c(=O)sc4ccccc43)n2C)cc1
inactive: growth inhibition [1] -4.66% | growth inhibition [2] -25.2% | viability increase [3] -1.98% | viability [4] 104% | viability [5] 97.6% | inhibition [6] 2.96% | RAM network inhibition [7] 8.29%

CCN(CCNC(=O)CCCn1nc(C)n2c(cc3sccc32)c1=O)c1ccccc1
inactive: growth inhibition [1] -7.8% | growth inhibition [2] -4.82% | viability increase [3] 1.17% | viability [4] 97.2% | viability [5] 93% | inhibition [6] -0.2% | RAM network inhibition [7] 6.63%

O=C1NCCCC1C(=O)N1CCN(C(=O)c2ccco2)CC1 (stereo unspecified)
inactive: growth inhibition [1] -3.22% | growth inhibition [2] -1.05% | viability increase [3] -0.63% | viability [4] 106% | viability [5] 98.6% | inhibition [6] -0.03% | RAM network inhibition [7] 0.31%

COc1cc(S(=O)(=O)N2CCN(Cc3ccc4c(c3)OCO4)CC2)c(C)cc1C
inactive: growth inhibition [1] -4.19% | growth inhibition [2] -11.6% | viability increase [3] -4.77% | viability [4] 57.5% | viability [5] 71.1% | inhibition [6] 2.5% | RAM network inhibition [7] 5.84%

CC(=O)c1c(Nc2ccc3c(c2)OCCO3)oc(C)cc1=O
inactive: growth inhibition [1] -21.9% | growth inhibition [2] 0.47% | viability increase [3] -5.39% | viability [4] 110% | viability [5] 100% | inhibition [6] 0.68% | RAM network inhibition [7] -2.1%

O=S(=O)(NC1CCCCC1NCc1ccco1)c1ccccc1 (stereo unspecified)
inactive: growth inhibition [1] -9.75% | growth inhibition [2] -2.12% | viability increase [3] -4.92% | viability [4] 98% | viability [5] 92.6% | inhibition [6] 1.82% | RAM network inhibition [7] 6.55%

Cc1ccccc1-n1nc2c(c1NC(=O)COc1ccc(Cl)cc1)CS(=O)C2 (stereo unspecified)
inactive: growth inhibition [1] -5.57% | growth inhibition [2] -3.5% | viability increase [3] 0.22% | viability [4] 98.3% | viability [5] 92.6% | inhibition [6] 1.46% | RAM network inhibition [7] 1.42%

CC1CN(S(=O)(=O)c2ccc(Cl)c(S(=O)(=O)N3CC(C)OC(C)C3)c2)CC(C)O1 (stereo unspecified)
inactive: growth inhibition [1] -13.5% | growth inhibition [2] -17.1% | viability increase [3] -0.41% | viability [4] 89% | viability [5] 87.1% | inhibition [6] 4.11% | RAM network inhibition [7] 1.17%

Cc1cc(C)n2c(SCC#N)nnc2n1
inactive: growth inhibition [1] -13.1% | growth inhibition [2] -13% | viability increase [3] 0.04% | viability [4] 103% | viability [5] 92.2% | inhibition [6] 2.84% | RAM network inhibition [7] 3.94%

O=C(NCCC1=CCCCC1)NC1CCCCC1
inactive: growth inhibition [1] -7.04% | growth inhibition [2] 8.29% | viability increase [3] -0.3% | viability [4] 87.2% | viability [5] 87.3% | inhibition [6] 1.33% | RAM network inhibition [7] 5.84%

COC(=O)C1C(=O)CC(C)(O)C(C(=O)OC)C1c1ccc2c(c1)OCO2 (stereo unspecified)
inactive: growth inhibition [1] -10.3% | growth inhibition [2] -17% | viability increase [3] 0.03% | viability [4] 92.3% | viability [5] 98.5% | inhibition [6] 1.74% | RAM network inhibition [7] 0.48%

Cc1c(C(=O)NCc2ccc3c(c2)OCO3)sc2nc(-c3ccc(F)cc3)cn12
inactive: growth inhibition [1] -13.8% | growth inhibition [2] -14.9% | viability increase [3] 0.84% | viability [4] 108% | viability [5] 105% | inhibition [6] 2.14% | RAM network inhibition [7] 6.3%

O=C1CC(c2nc3ccccc3[nH]2)CN1Cc1ccccc1 (stereo unspecified)
inactive: growth inhibition [1] -0.355% | growth inhibition [2] -0.09% | viability increase [3] -1.02% | viability [4] 101% | viability [5] 95% | inhibition [6] 1.07% | RAM network inhibition [7] 0.96%

CSC1=NCCN1C(=O)C(C)Oc1ccccc1 (stereo unspecified)
inactive: growth inhibition [1] 1.44% | growth inhibition [2] -0.77% | viability increase [3] 1.74% | viability [4] 101% | viability [5] 99.2% | inhibition [6] 0.34% | RAM network inhibition [7] 0.46%

CCc1nnc(NC(=O)CCC(=O)O)s1
inactive: growth inhibition [1] -7.04% | growth inhibition [2] -5.46% | viability increase [3] 0.56% | viability [4] 98.3% | viability [5] 96.3% | inhibition [6] 0.815% | RAM network inhibition [7] 2.03%

CCc1ccccc1NC(=O)c1cc(-c2cccc(O)c2)on1
inactive: growth inhibition [1] -21.2% | growth inhibition [2] -5.59% | viability increase [3] -1.49% | viability [4] 98% | viability [5] 96% | inhibition [6] 4.72% | RAM network inhibition [7] 8.2%

Cc1cc(C)cc(N(CC(=O)N2CCN(Cc3ccccc3)CC2)S(=O)(=O)c2c(C)noc2C)c1
inactive: growth inhibition [1] -13.5% | growth inhibition [2] -29.5% | viability increase [3] -4.22% | viability [4] 101% | viability [5] 96.9% | inhibition [6] 1.84% | RAM network inhibition [7] 3.45%
